# Source: PubChem
# KCNK3 inh – human KCNK3 channel inhibitors, primary screen, CHO cells, FluxOR thallium flux, B-score. Potassium channel subfamily K member 3 (Homo sapiens), O14649. FluxOR fluorescence; hits give low values. B-score at 10 µM. actives 0.84% (n = 340,000). AID 602410, 2012;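 active = B-score under library mean minus 4 SD, starting fluorescence ratio at most library mean plus 5 SD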;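 also: more negative B-score means stronger inhibition of thallium flux through KCNK3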
# KCNQ1 block – inhibitors of human KCNQ1 channel, primary screen, cell-based, thallium flux, high-throughput. CHO-K1 KCNQ1, FluxOR thallium flux fluorescence; hits give high values. B-score at 10 µM. AID 2642, 2010. Potassium voltage-gated channel subfamily KQT member 1 (Homo sapiens), P51787. actives 1.3% (n = 310,000);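 active = compounds whose thallium flux B-score, printed positive for inhibition, exceeds three library SD while starting fluorescence stays within three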;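 also: channel opened by potassium depolarization with thallium stimulus after 20 min compound exposure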
# KCNQ1 act – potentiators or activators of KCNQ1 channel, primary screen, cell-based, thallium flux, high-throughput. CHO-K1 KCNQ1, thallium flux FluxOR fluorescence; hits give high values. B-score at 10 µM. actives 0.35% (n = 310,000). Potassium voltage-gated channel subfamily KQT member 1 (Homo sapiens), P51787;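 active = fluorescence ratio B-score, a plate-corrected score, at least three library SD, with initial intensity B-score within 5 SD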
#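 Material: CHO-K1 cells stably expressing KCNQ1. Medium: assay buffer for compound exposure, DMSO matched across wells. Reagent: K+/Tl+ depolarizing stimulus. Compound dosing: single-concentration screen. Times: 37 °C overnight plating, 90-min dark dye load, 20-min compound pretreatment. Technique: FluxOR Tl+ flux fluorescence.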
# KCNK9 inh – KCNK9 potassium channel inhibitors, primary screen, HEK293 cells, thallium flux; FluxOR thallium flux fluorescence; hits give low values; AID 488922, 2010; Potassium channel subfamily K member 9 (Homo sapiens), Q9NPC2; actives 1.2% (n = 310,000); B-score at 10 µM;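 active = ratio B-score over 3 SD below the library mean, with starting fluorescence within 5 SD of its mean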;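 also: negative B-score means less thallium flux so channel inhibition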
# hERG rescue – hERG rescue from dofetilide block, primary screen, cell-based, CHO-hERG, FluxOR thallium flux, dofetilide IC70; actives 0.51% (n = 310,000); activation (rescue from dofetilide block), less the hit threshold, % at 10 µM; dofetilide IC70 present; AID 1511, 2009; Voltage-gated inwardly rectifying potassium channel KCNH2 (Homo sapiens), Q12809;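 active = activation above the mean of controls blocked by dofetilide plus 5 SD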;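 also: thallium influx through hERG after potassium depolarization seen as dye fluorescence rise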
# Target sequence (Q12809 whole entry, looked up): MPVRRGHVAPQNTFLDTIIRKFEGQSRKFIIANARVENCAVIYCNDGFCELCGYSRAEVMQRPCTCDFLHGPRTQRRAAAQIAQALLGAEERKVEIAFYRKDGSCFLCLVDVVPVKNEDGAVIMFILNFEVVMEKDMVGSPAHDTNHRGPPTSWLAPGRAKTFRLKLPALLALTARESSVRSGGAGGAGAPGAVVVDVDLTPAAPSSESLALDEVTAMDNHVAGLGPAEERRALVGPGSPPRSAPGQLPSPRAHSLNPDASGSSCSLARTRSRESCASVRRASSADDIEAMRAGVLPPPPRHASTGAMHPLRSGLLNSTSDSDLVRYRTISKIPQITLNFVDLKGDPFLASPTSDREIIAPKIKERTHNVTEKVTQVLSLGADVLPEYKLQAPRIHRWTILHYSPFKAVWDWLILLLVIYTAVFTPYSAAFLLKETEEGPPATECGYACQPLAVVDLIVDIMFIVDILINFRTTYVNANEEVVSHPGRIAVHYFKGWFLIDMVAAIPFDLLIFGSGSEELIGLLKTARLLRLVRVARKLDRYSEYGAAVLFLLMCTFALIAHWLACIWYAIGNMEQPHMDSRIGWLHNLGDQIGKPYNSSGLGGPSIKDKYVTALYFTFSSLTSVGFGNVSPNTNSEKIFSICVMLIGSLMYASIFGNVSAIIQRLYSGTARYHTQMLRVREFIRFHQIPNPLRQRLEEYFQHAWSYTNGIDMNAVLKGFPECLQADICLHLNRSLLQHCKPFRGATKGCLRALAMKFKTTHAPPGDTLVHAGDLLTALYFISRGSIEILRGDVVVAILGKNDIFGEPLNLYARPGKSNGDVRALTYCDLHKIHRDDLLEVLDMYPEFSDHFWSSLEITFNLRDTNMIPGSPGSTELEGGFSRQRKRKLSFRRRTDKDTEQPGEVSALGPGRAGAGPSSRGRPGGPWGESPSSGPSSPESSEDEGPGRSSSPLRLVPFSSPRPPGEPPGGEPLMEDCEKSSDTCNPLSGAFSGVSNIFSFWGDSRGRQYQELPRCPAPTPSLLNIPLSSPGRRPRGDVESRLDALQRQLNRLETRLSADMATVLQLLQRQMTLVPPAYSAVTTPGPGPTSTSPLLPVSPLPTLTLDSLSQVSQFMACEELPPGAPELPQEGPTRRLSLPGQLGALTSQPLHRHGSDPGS
# Cl transport mod – KCC2 cotransporter modulators, thallium flux, primary screen, cell-based, HEK293 KCC2, FluoZin-2 fluorescence, MLSMR; actives 2.2% (n = 190,000); B-score of Tl+ flux slope (higher = more flux/activation; lower = inhibition) at 10 µM; Solute carrier family 12 member 5 (Homo sapiens), Q9H2X9; KCC2 cells, thallium flux FluoZin-2 fluorescence;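 active = thallium flux slope and its plate-corrected score both differing from the plate sample mean at a set confidence after two filtering rounds, in either direction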;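 also: slope of fluorescence scaled to starting intensity during 10 to 20 s after thallium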
# Hits are given with their value; i = inactive; nt = no result given. A selection: hits, their analogues and other compounds. The true share with any hit is near 4.1%.
SMILES,KCNK3 inh,KCNQ1 block,KCNQ1 act,KCNK9 inh,hERG rescue,Cl transport mod
O=C(NC(=S)Nc1ccccc1N1CCCC1)c1ccc(-c2cccc([N+](=O)[O-])c2)o1,i,i,8,i,i,nt
C#CCOCCOCCOCCNc1nc(N2CCN(C(=O)[C@H]([C@@H](C)CC)n3cc(CCC(=O)O)nn3)CC2)nc(N2CCN(C(=O)[C@H](Cc3ccc(O)cc3)n3cc(CCO)nn3)CC2)n1,i,nt,nt,nt,nt,nt
COc1cc(C(=S)N2CCOCC2)ccc1OC(=O)c1ccc([N+](=O)[O-])cc1[N+](=O)[O-],i,i,i,i,5.9,nt
CSCCNC(C)=O,nt,i,i,i,5.5,i
O=C(c1cnn2c(C(F)(F)F)cc(-c3cccs3)nc12)N1CCN(C(c2ccccc2)c2ccccc2)CC1,i,6,i,i,i,i
CCc1ccc(Nc2n[n+](-c3ccccc3)c(-c3ccc(OC)c(Br)c3)s2)cc1,i,i,i,i,i,nt
COC(=O)C1=C(C)N=C2SC(C#N)=C(N)N2C1c1cccc(OC)c1 (centres undefined),i,i,i,i,i,i
O=C(CSc1nc(-c2ccccc2)nc2c1Cc1ccccc1O2)Nc1ccc(C(=O)O)cc1,i,nt,nt,nt,nt,i
CCOc1ccc(Nc2ccc([N+](=O)[O-])c3nonc23)cc1,i,7,i,i,i,nt
CN1CCN(c2oc(Cc3cccc4ccccc34)nc2C#N)CC1,i,i,i,i,i,i
COc1ccc(-c2c[n+]3c4n2CCCCC4=C(c2ccccc2)C3)cc1,i,7,i,i,i,i
O=C(NCc1cccnc1)c1cc2ccccc2oc1=O,i,i,i,i,i,i
O=C1C=CC(=O)N1CCNc1ncc(C(F)(F)F)cc1Cl,i,i,18,i,i,i
CCOC(=O)COc1nc(-c2ccc(Cl)cc2)cc(-c2ccco2)c1C#N,i,i,i,i,i,i
Cc1cnc(C(=O)N2CCc3c([nH]c4ccccc34)C2c2ccc(F)cc2)cn1 (centres undefined),i,i,i,i,i,nt
COc1ccc(NC(=O)c2sc(SC)nc2N)cc1,i,i,i,i,5.1,i
O=C(Cn1c(C(F)(F)F)nc2ccccc21)Nc1ccccc1N1CCOCC1,i,i,i,i,i,i
O=C(CNC(=O)C12CC3CC(CC(C3)C1)C2)OCc1cc(=O)n2cc(Br)ccc2n1,i,i,i,i,6.1,i
COc1ccc(N2CCN(c3cc(C)c4ccc(C)cc4n3)CC2)cc1,i,i,i,i,i,nt
COc1cccc(NC(=O)Nc2ccncc2)c1,i,i,i,i,i,i
O=c1c2cccnc2[nH]c(=S)n1Cc1ccccc1,i,i,i,i,i,5.5
CC1(C)CC(=O)C=C(c2cccc3c2oc2ccccc23)C1,i,6,i,i,i,nt
CCOc1cc(C)c(-c2onc(C(F)(F)F)c2-c2csc(C)n2)c(O)c1,i,8,i,i,i,i
COCCn1nnnc1C(c1cccs1)N1CCCC(C)C1 (centres undefined),i,i,i,i,i,nt
CCn1cc(-c2csc(N)n2)c(C)n1,i,i,i,i,i,i
SMILES,KCNK3 inh,KCNQ1 block,KCNQ1 act,KCNK9 inh,hERG rescue,Cl transport mod
CCCCn1c(SCC(=O)/C(C#N)=C(\C)N)nc2ccccc2c1=O,i,i,i,i,i,24
CCCCCc1cc(=O)oc2c(C(CCN3CCCCC3)c3ccc(OC)cc3)c(OC)cc(OC)c12 (centres undefined),i,7,i,i,i,i
c1ccc2c3nnc4n(c-3nc2c1)CCCS4,i,i,i,i,i,i
CCOC(=O)CS(=O)(=O)c1nc(-c2ccc(F)cc2)cc(C(F)(F)F)n1,i,i,9,i,i,i
Cc1c(NC(=O)c2cc(-c3ccc4c(c3)OCO4)on2)c(=O)n(-c2ccccc2)n1C,i,i,i,i,i,i
N#Cc1nc(Cc2cccc3ccccc23)oc1NCCCn1ccnc1,i,i,i,i,i,-3.4
CC(C)Cc1nc2oc3c(NCC(C)O)ncnc3c2c2c1CCCC2 (centres undefined),i,i,i,i,i,i
COc1ccc(NC(=O)c2ccc(C)cc2)cc1,i,i,i,i,i,nt
CC(=O)c1ccc(N2CCN(C(=O)c3ccccc3SCC(=O)NCc3ccco3)CC2)c(F)c1,i,nt,nt,nt,nt,nt
CCN1CCN(c2c(Cl)cccc2NC(=O)c2ccc([N+](=O)[O-])o2)CC1,i,i,i,i,i,nt
N#Cc1nc(COc2ccc(Cl)cc2)oc1N1CCCCCC1,-8.7,nt,nt,nt,nt,nt
Cc1ccc(C(=O)CNc2ccccc2)cc1,i,i,i,i,i,nt
Cc1ncsc1C(=O)N1N=C2/C(=C/c3ccccc3)CCCC2C1c1ccccc1 (centres undefined),i,7,i,-7.6,i,nt
CCc1ccc(NC(=O)C(=O)NNC(=O)c2ccc(OC)cc2)cc1,i,i,77,i,36,nt
NCC(O)COCCC12CC3CC(CC(C3)C1)C2 (centres undefined),i,i,i,i,i,i
O=C(Nc1nc(-c2ccccc2)c(-c2ccccc2)o1)c1ccc(F)cc1,i,i,56,i,5.6,nt
O=C(NCc1ccco1)c1nc2ccccc2s1,i,i,i,i,i,i
COc1ccc2oc(C(=O)OCC(=O)NCCc3ccc(S(N)(=O)=O)cc3)c(C)c2c1,i,nt,nt,nt,nt,nt
C[C@H]1CN=C(N(C)C)N1CCc1ccc(F)cc1,i,nt,nt,nt,nt,nt
COC(=O)c1ccc(NC(=O)CC2C(=O)N(c3ccc(C)cc3)C(=O)N2CC(C)C)cc1 (centres undefined),i,i,i,i,i,nt
CCCCCn1c(SCc2ccncc2)nc2cc(C(=O)NCc3ccco3)ccc2c1=O,i,10,i,i,i,nt
Cc1nc2[nH]c(=O)c3c(n2n1)NC1=C(C(=O)CC(C)(C)C1)C3c1ccccc1 (centres undefined),i,i,i,i,i,i
CCc1ccn2cc(-c3ccc4c(c3)OCO4)nc2c1,i,i,i,-7.32,i,i
CC1=C(C(=O)Nc2ccccc2)C(c2ccco2)C(C#N)=C(SCC(=O)OC(C)C)N1 (centres undefined),-9.8,i,i,i,i,i
O=C(CN1CCN(Cc2ccccc2)CC1)Nc1cccc(Br)c1,i,i,i,i,i,nt
COCC(C)N=C1NN=C(c2cccs2)C(CC(=O)O)S1 (centres undefined),i,i,i,i,i,i
CC(=O)c1cc2c(cc1NS(=O)(=O)c1ccc3c(c1)OCCO3)OCO2,i,i,i,i,5.1,i
C=CCN1C(=O)CSc2ccc(C(=O)NCc3cccs3)cc21,i,i,i,i,47,i
